Test results reported in ChEMBL document CHEMBL1128543, “Computer-aided design and synthesis of 5-substituted tryptamines and their pharmacology at the 5-HT1D receptor: discovery of compounds with potential anti-migraine properties” (J Med Chem, 1995).

Experiments:
[1] = biological target: 5-hydroxytryptamine receptor 1B (Homo sapiens, UniProt P28222); assay: Binding affinity against 5-hydroxytryptamine 1D receptor beta using rabbit saphenous vein assay.; assay type: tissue-based
Method in brief: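 Saphenous vein rings (4–5 mm) from male New Zealand White rabbits, in Krebs–Henseleit buffer at 37 °C, pH 7.4, gassed 95% O2/5% CO2, 2 g passive force. Pretreated with pargyline (500 μM) and phenoxybenzamine (0.3 μM) for 30 min, then washed. A cumulative 5-HT curve was followed after 60 min by a curve to the test agonist. p[A50] and α relative to 5-HT maximum were derived; mean of n ≥ 3.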

[2] = biological target: Serotonin 3 (5-HT3) receptor (Homo sapiens) (UniProt P46098+A5X5Y0+O95264+Q70Z44+Q8WXA8); assay: Binding affinity against 5-hydroxytryptamine 3 receptor […]; assay type: cell-based; details: Oryctolagus cuniculus
D(2) dopamine receptor = D(2) dopamine receptor (Rattus norvegicus, UniProt P61169); assay: Binding affinity against Dopamine receptor D2 in rat striatum using [3H]-spiperone as radioligand; assay type: tissue-based
Chain of D(2) dopamine receptor (P61169 whole entry): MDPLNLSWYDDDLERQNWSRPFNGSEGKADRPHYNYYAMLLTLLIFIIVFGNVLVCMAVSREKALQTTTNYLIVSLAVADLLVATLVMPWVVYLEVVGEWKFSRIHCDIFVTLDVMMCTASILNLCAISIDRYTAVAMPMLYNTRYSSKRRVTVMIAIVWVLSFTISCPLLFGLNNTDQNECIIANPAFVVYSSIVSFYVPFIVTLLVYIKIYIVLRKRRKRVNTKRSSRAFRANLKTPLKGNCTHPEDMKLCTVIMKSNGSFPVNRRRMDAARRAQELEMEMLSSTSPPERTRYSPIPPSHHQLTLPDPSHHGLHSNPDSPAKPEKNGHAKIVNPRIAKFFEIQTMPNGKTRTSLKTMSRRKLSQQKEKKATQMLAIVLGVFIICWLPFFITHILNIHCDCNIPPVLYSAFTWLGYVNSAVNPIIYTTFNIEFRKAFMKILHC
Method in brief: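 Incubation was 30 min at 27 °C in Tris-HCl 50 mM/CaCl₂ 5 mM/0.1% ascorbate/10 mM pargyline buffer. Bound and free label were separated by filtration and counted by liquid scintillation. pK_i or pIC₅₀ is the mean of n ≥ 3.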

[3] = biological target: 5-hydroxytryptamine receptor 1D (Homo sapiens) (UniProt P28221); assay: (§1) Intrinsic activity against 5-hydroxytryptamine 1 receptor using rabbit saphenous vein assay.; assay type: tissue-based; details: Oryctolagus cuniculus, target entry is the homologue from another species
Chain of 5-hydroxytryptamine receptor 1D (Homo sapiens) (P28221 whole entry): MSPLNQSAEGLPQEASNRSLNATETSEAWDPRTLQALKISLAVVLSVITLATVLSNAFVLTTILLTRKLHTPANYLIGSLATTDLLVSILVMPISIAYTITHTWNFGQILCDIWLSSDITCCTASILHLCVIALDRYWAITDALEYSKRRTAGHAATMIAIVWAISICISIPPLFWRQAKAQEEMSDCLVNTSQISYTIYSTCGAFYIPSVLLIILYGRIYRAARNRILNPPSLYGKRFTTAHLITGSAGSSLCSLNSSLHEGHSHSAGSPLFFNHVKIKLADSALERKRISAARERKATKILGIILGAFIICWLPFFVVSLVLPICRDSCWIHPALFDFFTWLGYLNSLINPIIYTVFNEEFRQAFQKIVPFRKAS
Method in brief: (§2)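 Male New Zealand White rabbit saphenous vein rings (4–5 mm) in Krebs–Henseleit at 37 °C, pH 7.4, gassed with 95% O₂:5% CO₂, under 2 g passive force. Tissues got 30 min pargyline (500 μM) and phenoxybenzamine (0.3 μM), then were washed and checked with 1 μM 5-HT. A cumulative 5-HT curve was followed 60 min later by a test agonist curve. Potency is p[A₅₀]; α is test max/5-HT max; n ≥ 3.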

Oryctolagus cuniculus [4] = species: Oryctolagus cuniculus; assay: as §1; assay type: tissue-based; method in brief: as §2
[5] = biological target: Muscarinic acetylcholine receptor M3 (Homo sapiens) (UniProt P20309); assay: Binding affinity against Muscarinic acetylcholine receptor M3 using rabbit saphenous vein assay.; assay type: tissue-based; details: Oryctolagus cuniculus, target entry is the homologue from another species
Chain of Muscarinic acetylcholine receptor M3 (Homo sapiens) (P20309 whole entry, looked up): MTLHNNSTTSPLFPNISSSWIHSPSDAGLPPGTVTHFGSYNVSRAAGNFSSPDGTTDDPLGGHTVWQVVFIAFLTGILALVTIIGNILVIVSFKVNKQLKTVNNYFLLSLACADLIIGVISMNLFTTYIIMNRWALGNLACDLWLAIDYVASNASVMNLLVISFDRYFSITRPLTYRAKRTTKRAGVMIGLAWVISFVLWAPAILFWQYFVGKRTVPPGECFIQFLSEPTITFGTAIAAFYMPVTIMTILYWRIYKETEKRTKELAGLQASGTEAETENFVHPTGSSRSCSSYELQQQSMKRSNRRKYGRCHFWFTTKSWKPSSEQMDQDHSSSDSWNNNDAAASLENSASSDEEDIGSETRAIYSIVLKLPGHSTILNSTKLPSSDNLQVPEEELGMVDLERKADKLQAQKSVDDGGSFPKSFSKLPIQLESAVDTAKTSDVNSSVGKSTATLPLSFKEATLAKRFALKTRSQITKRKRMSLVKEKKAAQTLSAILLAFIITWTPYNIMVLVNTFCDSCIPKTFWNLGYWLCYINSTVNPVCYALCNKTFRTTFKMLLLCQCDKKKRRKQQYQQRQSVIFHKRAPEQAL

[6] = biological target: Adrenergic receptor alpha-1 (Homo sapiens) (UniProt P35348+P25100+P35368); assay: Binding affinity against Alpha-1 adrenergic receptor using rabbit saphenous vein assay.; assay type: tissue-based; details: Oryctolagus cuniculus, target entry is the homologue from another species
Oryctolagus cuniculus [7] = species: Oryctolagus cuniculus; assay: Binding affinity against 5-hydroxytryptamine 4 receptor using rabbit saphenous vein assay.; assay type: tissue-based
[8] = biological target: Histamine H2 receptor (Homo sapiens) (UniProt P25021); assay: Binding affinity against H2 receptor using rabbit saphenous vein assay.; assay type: tissue-based; details: Oryctolagus cuniculus, target entry is the homologue from another species
Chain of Histamine H2 receptor (Homo sapiens) (P25021 whole entry): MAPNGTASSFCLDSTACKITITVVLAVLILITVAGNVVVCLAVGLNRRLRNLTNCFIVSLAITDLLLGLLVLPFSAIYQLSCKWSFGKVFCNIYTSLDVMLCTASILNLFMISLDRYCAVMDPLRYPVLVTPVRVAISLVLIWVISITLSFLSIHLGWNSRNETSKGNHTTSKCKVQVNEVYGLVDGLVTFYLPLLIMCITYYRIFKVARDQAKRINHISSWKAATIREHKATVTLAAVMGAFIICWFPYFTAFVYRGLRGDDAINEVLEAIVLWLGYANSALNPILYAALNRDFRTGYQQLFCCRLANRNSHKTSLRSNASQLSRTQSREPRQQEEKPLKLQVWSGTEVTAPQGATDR

[9] = biological target: T1, 5-hydroxytryptamine receptor 1A (Homo sapiens) (UniProt P08908); assay: Binding affinity against 5-hydroxytryptamine 1 receptor using rabbit jugular vein assay in the presence of endothelium; details: Oryctolagus cuniculus; target entry is the homologue from another species
T1 sequence (whole entry): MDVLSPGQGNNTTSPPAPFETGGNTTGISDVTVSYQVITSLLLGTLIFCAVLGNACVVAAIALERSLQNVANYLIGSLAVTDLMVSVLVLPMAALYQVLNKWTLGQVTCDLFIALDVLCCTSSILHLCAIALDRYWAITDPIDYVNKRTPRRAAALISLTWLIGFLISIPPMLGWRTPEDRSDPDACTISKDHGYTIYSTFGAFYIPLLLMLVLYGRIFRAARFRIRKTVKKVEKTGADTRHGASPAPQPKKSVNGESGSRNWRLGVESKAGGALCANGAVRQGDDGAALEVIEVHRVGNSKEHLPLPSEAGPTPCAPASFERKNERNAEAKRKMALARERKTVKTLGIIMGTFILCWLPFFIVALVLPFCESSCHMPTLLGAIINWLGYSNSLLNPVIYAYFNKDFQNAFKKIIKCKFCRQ

Oryctolagus cuniculus [10] = species: Oryctolagus cuniculus; assay: Binding affinity against 5-hydroxytryptamine 1 receptor using rabbit saphenous vein assay.; assay type: tissue-based; method in brief: as §2
[11] = biological target: T2, Muscarinic acetylcholine receptor M2 (Homo sapiens) (UniProt P08172); assay: Binding affinity against Muscarinic acetylcholine receptor M2 using rabbit saphenous vein assay.; assay type: tissue-based; details: Oryctolagus cuniculus, target entry is the homologue from another species
T2 sequence (whole entry): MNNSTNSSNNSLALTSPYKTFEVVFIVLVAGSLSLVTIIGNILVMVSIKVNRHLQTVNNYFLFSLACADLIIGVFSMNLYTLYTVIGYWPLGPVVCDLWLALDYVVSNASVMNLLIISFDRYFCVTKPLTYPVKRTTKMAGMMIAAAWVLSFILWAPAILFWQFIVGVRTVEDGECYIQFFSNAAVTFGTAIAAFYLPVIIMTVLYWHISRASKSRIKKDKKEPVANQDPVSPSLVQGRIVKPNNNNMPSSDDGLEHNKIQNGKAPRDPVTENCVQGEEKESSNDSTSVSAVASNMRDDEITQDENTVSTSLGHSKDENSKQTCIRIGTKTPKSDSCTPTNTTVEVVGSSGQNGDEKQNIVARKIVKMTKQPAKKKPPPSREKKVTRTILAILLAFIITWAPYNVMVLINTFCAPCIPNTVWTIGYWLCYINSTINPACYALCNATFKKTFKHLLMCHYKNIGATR

[12] = biological target: Adrenergic receptor alpha-2 (Homo sapiens) (UniProt P08913+P18825+P18089); details: Oryctolagus cuniculus; Saphenous vein

Chain of 5-hydroxytryptamine receptor 1B (P28222 whole entry): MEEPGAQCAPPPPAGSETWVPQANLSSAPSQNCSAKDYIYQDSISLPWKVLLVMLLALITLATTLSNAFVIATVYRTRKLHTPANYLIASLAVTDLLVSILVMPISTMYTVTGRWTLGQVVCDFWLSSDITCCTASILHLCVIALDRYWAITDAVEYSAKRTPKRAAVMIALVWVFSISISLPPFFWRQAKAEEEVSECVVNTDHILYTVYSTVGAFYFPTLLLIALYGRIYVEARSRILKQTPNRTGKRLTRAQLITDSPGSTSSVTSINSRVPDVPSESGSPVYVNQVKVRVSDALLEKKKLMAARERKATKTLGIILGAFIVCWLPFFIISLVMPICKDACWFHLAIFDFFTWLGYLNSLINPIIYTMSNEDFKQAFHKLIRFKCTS

- Kd [1]: 1.5 nM
- p[A50] [2]: < 4.5
- Kd (D(2) dopamine receptor): 0.04 nM
- p[A50] [3]: 8.7
- Intrinsic activity (Oryctolagus cuniculus [4]): 0.77
- p[A50] [5]: < 4.5
- p[A50] [6]: < 4
- p[A50] (Oryctolagus cuniculus [7]): 5.3
- p[A50] [8]: < 4.5
- p[A50] [9]: 6.45
- p[A50] (Oryctolagus cuniculus [10]): 6.8
- p[A50] [11]: < 4.5
- p[A50] [12]: 4.1
SMILES: CN(C)CCc1c[nH]c2ccc(C[C@H]3COC(=O)N3)cc12 [ZOLMITRIPTAN]
